Results published in ChEMBL document CHEMBL1127555, “Novel (4-phenylpiperidinyl)- and (4-phenylpiperazinyl)alkyl-spaced esters of 1-phenylcyclopentanecarboxylic acids as potent sigma-selective compounds” (J Med Chem, 1994).

Columns and labels:
[1] = Binding affinity for sigma-1 site over dopamine receptor D1 in rat using [3H]SCH-23390 as radioligand
[2] = Binding affinity for sigma-1 site over dopamine (D2) receptor in rat using [3H]spiperone as radioligand
[3] = target: Sigma 2 receptor; experiment: The compound was evaluated for affinity at sigma-2 site by inhibition of [3H]1,3-di(2-tolyl)guanidine (DTG) binding in guinea pig brain; parameters: species or system Cavia porcellus
Method in brief: (§1)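 Final [3H]DTG 4 nM with varied test concentrations. Incubation 25 °C for 90 min. PEI-soaked GF/B filtration, scintillation counting. Ki from EBDA/LIGAND, at least three determinations in triplicate.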

[4] = target: T1, D(1A) dopamine receptor (Rattus norvegicus, UniProt P18901); experiment: The nitro derivative RLH-033 shows significant selectivity for the [3H]-(=)-PENT site over […] in rat using [3H]SCH-23390 as radioligand
T1 sequence (P18901 whole entry): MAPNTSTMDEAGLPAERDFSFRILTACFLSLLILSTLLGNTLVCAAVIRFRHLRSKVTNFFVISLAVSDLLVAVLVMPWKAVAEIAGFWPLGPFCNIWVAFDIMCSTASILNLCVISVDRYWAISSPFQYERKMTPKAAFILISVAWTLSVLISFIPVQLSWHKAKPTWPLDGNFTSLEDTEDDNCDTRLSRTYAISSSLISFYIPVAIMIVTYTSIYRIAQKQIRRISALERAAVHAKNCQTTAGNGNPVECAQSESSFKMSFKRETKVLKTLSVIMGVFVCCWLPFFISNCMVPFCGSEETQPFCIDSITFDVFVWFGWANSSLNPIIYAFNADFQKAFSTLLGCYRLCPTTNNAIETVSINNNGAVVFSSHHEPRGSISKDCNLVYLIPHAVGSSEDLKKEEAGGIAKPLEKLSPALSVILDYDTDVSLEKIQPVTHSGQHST

[5] = target: T2, Glutamate NMDA receptor (Rattus norvegicus) (UniProt P35439+Q00959+Q00960+Q00961+Q62645+Q8VHN2+Q9R1M7); experiment: Binding affinity was measured as selectivity for sigma-1 site over N-methyl-D-aspartate (NMDA) receptor in rat using [3H]CGS-19,755 as radioligand at 10 uM
[6] = target: T3, Muscarinic acetylcholine receptor M1 (Rattus norvegicus, UniProt P08482); experiment: Binding affinity was measured as selectivity for sigma-1 site over muscarinic (M1) receptor in rat using [3H]pirenzepine as radioligand
T3 sequence (P08482 whole entry): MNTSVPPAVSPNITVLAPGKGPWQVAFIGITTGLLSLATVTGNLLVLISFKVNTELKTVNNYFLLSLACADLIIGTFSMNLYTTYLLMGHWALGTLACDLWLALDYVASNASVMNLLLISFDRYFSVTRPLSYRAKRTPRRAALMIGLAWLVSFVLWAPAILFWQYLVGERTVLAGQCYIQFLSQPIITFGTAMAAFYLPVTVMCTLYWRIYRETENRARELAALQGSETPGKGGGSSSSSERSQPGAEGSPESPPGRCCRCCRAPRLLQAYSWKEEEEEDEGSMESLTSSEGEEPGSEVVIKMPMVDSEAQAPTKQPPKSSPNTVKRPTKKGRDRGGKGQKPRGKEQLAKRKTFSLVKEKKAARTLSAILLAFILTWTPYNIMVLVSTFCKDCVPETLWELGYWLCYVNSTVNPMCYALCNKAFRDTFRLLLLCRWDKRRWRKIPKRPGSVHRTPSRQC

[7] = target: T3, Muscarinic acetylcholine receptor M1; experiment: The nitro derivative RLH-033 shows significant selectivity for the [3H]-(=)-PENT site over muscarinic 1 in rat using [3H]pirenzepine as radioligand
[8] = target: T4, Muscarinic acetylcholine receptor M2 (Rattus norvegicus, UniProt P10980); experiment: (§2) Binding affinity was measured as selectivity for sigma 1 site over muscarinic (M2) receptor at 10 uM in rat using [3H]QN as radioligand
T4 sequence (P10980 whole entry): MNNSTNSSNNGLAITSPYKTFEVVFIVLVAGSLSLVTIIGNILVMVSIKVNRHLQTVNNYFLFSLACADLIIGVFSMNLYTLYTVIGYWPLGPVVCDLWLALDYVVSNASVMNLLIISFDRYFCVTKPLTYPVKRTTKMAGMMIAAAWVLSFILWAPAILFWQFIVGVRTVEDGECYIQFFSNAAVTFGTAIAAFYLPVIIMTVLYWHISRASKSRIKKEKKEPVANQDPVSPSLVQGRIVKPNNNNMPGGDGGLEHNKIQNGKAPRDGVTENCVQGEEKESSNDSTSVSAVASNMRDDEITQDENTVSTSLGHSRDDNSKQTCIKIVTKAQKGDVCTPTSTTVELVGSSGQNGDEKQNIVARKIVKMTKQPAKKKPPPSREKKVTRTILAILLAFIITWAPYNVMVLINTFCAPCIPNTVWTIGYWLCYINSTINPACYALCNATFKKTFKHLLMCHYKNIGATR
Method in brief: (§3)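 Muscarinic binding, M1 in rat cortex with [3H]pirenzepine 0.5 nM and M2 in rat heart with [3H]QNB 0.05 nM.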

[9] = target: T4, Muscarinic acetylcholine receptor M2; experiment: The nitro derivative RLH-033 shows significant selectivity for the [3H]-(=)-PENT site over muscarinic 2 in rat using [3H]QN as radioligand
[10] = target: Opioid receptor (Rattus norvegicus) (UniProt P33533+P34975+P33535); experiment: Binding affinity was measured as selectivity for sigma-1 site over opioid receptor in rat using [3H]naloxone as radioligand at 10 uM
Sequence of Opioid receptor (Rattus norvegicus) (P33533 whole entry, looked up): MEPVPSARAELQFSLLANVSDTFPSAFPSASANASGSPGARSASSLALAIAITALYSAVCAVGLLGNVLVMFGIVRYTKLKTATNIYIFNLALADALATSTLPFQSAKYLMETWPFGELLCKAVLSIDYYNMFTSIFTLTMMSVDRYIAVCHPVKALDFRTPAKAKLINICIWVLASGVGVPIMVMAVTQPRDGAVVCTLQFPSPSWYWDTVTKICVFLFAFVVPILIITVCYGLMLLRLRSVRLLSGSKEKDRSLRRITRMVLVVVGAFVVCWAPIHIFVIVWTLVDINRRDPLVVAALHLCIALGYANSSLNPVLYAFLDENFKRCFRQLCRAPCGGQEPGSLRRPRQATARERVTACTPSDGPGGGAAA
Sequence of Opioid receptor (Rattus norvegicus) (P33535 whole entry, looked up): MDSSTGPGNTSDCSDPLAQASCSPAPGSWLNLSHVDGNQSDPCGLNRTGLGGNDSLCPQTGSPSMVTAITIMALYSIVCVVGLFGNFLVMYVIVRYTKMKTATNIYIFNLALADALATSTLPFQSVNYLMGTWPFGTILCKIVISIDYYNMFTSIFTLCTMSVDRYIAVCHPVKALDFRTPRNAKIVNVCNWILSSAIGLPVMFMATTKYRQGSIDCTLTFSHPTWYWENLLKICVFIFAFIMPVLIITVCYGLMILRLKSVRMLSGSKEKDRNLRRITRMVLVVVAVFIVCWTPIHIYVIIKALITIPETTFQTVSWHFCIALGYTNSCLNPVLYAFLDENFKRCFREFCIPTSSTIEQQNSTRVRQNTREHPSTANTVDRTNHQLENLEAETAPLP
Sequence of Opioid receptor (Rattus norvegicus) (P34975 whole entry, looked up): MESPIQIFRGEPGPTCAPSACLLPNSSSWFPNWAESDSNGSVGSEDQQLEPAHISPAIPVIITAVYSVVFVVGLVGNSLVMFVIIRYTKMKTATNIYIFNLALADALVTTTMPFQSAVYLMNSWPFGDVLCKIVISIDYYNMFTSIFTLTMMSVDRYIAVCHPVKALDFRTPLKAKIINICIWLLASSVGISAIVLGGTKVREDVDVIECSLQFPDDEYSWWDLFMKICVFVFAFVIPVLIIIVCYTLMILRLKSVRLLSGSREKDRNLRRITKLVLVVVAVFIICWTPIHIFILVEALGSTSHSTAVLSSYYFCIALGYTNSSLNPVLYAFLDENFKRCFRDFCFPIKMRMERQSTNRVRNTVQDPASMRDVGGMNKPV

[11] = target: T2, Glutamate NMDA receptor (Rattus norvegicus); experiment: Binding affinity was measured as selectivity for sigma-1 site over phencyclidine (PCP) receptor in rat using [3H]TCP as radioligand at 10 uM
[12] = target: T5, D(2) dopamine receptor (Rattus norvegicus, UniProt P61169); experiment: The nitro derivative RLH-033 shows significant selectivity for the [3H]-(=)-PENT site over dopamine 2 in rat using [3H]SCH-23390 as radioligand
T5 sequence (P61169 whole entry): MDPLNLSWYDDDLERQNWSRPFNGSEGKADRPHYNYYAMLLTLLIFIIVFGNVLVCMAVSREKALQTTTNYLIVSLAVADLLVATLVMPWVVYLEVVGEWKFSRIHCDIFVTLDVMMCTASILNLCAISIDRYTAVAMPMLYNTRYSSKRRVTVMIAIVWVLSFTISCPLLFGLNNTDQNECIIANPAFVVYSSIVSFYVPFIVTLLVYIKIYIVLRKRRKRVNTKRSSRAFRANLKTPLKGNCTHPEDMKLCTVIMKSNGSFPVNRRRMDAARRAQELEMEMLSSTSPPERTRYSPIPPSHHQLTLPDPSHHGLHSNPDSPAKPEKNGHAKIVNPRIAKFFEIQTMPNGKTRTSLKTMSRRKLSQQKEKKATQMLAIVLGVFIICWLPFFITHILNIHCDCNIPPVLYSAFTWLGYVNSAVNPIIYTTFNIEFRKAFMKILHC

[13] = target: T6, Muscarinic acetylcholine receptor M2 (Rattus norvegicus) (UniProt P10980); experiment: as §2; method in brief: as §3
T6 sequence (whole entry): T4 sequence (P10980 whole entry)

[14] = target: T3, Muscarinic acetylcholine receptor M1; experiment: Binding affinity was measured as selectivity for sigma-1 site over muscarinic (M1) receptor in rat
[15] = target: T7, Opioid receptor (Rattus norvegicus, UniProt P33533+P34975+P33535); experiment: Binding affinity was measured as selectivity for sigma-1 site over opioid receptor in rat using [3H]naloxone as radioligand
[16] = target: Glutamate NMDA receptor; experiment: Binding affinity was measured as selectivity for sigma-1 site over phencyclidine (PCP) receptor in rat using [3H]TCP as radioligand
[17] = target: T5, D(2) dopamine receptor; experiment: Iodo derivative shows a potent sigma binding ligand, had some affinity for D2 site in rat
[18] = target: T2, Glutamate NMDA receptor (Rattus norvegicus); experiment: Binding affinity was measured against N-methyl-D-aspartate (NMDA) receptor in rat using [3H]CGS-19,755 as radioligand at 10 uM
[19] = target: T4, Muscarinic acetylcholine receptor M2; experiment: Binding affinity was measured against muscarinic (M2) receptor at 10 uM in rat using [3H]QN as radioligand
[20] = target: T1, D(1A) dopamine receptor; experiment: Binding affinity was measured against dopamine receptor D1 in rat using [3H]SCH-23390 as radioligand
[21] = target: T5, D(2) dopamine receptor; experiment: Binding affinity was measured against dopamine (D2) receptor in rat using [3H]spiperone as radioligand
[22] = target: T2, Glutamate NMDA receptor (Rattus norvegicus); experiment: Binding affinity was measured against phencyclidine (PCP) receptor in rat using [3H]-TCP as radioligand at 10 uM
[23] = target: Sigma 2 receptor; experiment: Affinity at sigma-2 site by inhibition of [3H]1,3-di(2-tolyl)guanidine (DTG) binding in guinea pig brain.; parameters: species or system Cavia porcellus; method in brief: as §1
[24] = target: T3, Muscarinic acetylcholine receptor M1; experiment: Binding affinity was measured against muscarinic (M1) receptor in rat using [3H]pirenzepine as radioligand
[25] = target: T7, Opioid receptor; experiment: Binding affinity was measured against opioid receptor in rat using [3H]naloxone as radioligand
[26] = target: Glutamate NMDA receptor; experiment: Binding affinity was measured against phencyclidine (PCP) receptor in rat using [3H]TCP as radioligand

Q: With `N#Cc1ccc(C2(C(=O)OCCN3CCC(c4ccccc4)CC3)CCCC2)cc1` as the molecule, how does the Ki [1] read?
A: > 1000 nM

Q: And the Ki [2]?
A: 195 nM

Q: What about the Ki [3] of the same molecule?
A: 26.8 nM

Q: With `O=C(OCCN1CCC(c2ccccc2)CC1)C1(c2ccc([N+](=O)[O-])cc2)CCCC1` as the molecule, how does the Ki [1] read?
A: 2900 nM

Q: What about the Ki [4] of the same molecule?
A: > 58000 nM

Q: And the Ki [2]?
A: 350 nM

Q: What about the inhibition [5] of the same molecule?
A: 12%

Q: And the Ki [6]?
A: 880 nM

Q: What about the Ki [7] of the same molecule?
A: > 17600 nM

Q: And the Ki [8]?
A: 1710 nM

Q: And the Ki [9]?
A: > 34200 nM

Q: What about the inhibition [10] of the same molecule?
A: 42%

Q: What about the inhibition [11] of the same molecule?
A: 7%

Q: What about the Ki [3] of the same molecule?
A: 3.93 nM

Q: What about the Ki [12] of the same molecule?
A: > 7000 nM

Q: For `O=C(OCCN1CCN(c2ccccc2)CC1)C1(c2ccccc2)CCCC1`, which Ki [2] is on record?
A: > 500 nM

Q: And the inhibition [5]?
A: 7%

Q: What about the inhibition [13] of the same molecule?
A: 98%

Q: And the Ki [14]?
A: 1470 nM

Q: What about the inhibition [10] of the same molecule?
A: 43%

Q: And the inhibition [11]?
A: 1%

Q: What about the Ki [3] of the same molecule?
A: 696 nM

Q: Which Ki [1] does the source give for `Cc1ccccc1NC(=N)Nc1ccccc1C` here?
A: > 5000 nM

Q: What about the Ki [2] of the same molecule?
A: > 5000 nM

Q: And the inhibition [5]?
A: 0%

Q: And the Ki [14]?
A: 744 nM

Q: What about the Ki [8] of the same molecule?
A: 2960 nM

Q: What about the Ki [15] of the same molecule?
A: 3950 nM

Q: And the Ki [16]?
A: 6690 nM

Q: Which Ki [1] does the source give for `O=C(OCCCN1CCC(c2ccccc2)CC1)C1(c2ccccc2)CCCC1` here?
A: 10000 nM

Q: And the Ki [2]?
A: 1200 nM

Q: What about the Ki [14] of the same molecule?
A: 170 nM

Q: And the Ki [8]?
A: 670 nM

Q: What about the Ki [3] of the same molecule?
A: 1.17 nM

Q: For `COc1ccc(C2(C(=O)OCCCN3CCC(c4ccccc4)CC3)CCCC2)cc1`, which Ki [1] is on record?
A: 6000 nM

Q: And the Ki [2]?
A: 1000 nM

Q: What about the Ki [3] of the same molecule?
A: 1.71 nM

Q: With `O=C(OCCCCCN1CCC(c2ccccc2)CC1)C1(c2ccccc2)CCCC1` as the molecule, how does the Ki [3] read?
A: 1.05 nM

Q: Which Ki [1] does the source give for `O=C(OCCN1CCC(c2ccccc2)CC1)C1(c2ccc(I)cc2)CCCC1` here?
A: > 1000 nM

Q: And the Ki [17]?
A: 55 nM

Q: What about the inhibition [10] of the same molecule?
A: 25%

Q: And the inhibition [11]?
A: 8%

Q: What about the Ki [3] of the same molecule?
A: 52 nM

Q: Which results are given for `O=C(OCCCCN1CCC(c2ccccc2)CC1)C1(c2ccccc2)CCCC1`?
A: Ki [1]: 3100 nM; Ki [2]: 470 nM; Ki [3]: 0.69 nM

Q: For `O=C(OCCCN1CCC(c2ccccc2)CC1)C1(c2ccc(Cl)cc2)CCCC1`, which Ki [3] is on record?
A: 4.41 nM

Q: With `COc1ccc2c(c1)[C@]13CCCC[C@@H]1[C@H](C2)N(C)CC3` [DEXTROMETHORPHAN] as the molecule, how does the inhibition [18] read?
A: 2%

Q: And the Ki [19]?
A: > 10000 nM

Q: Which Ki [1] does the source give for `O=C(OCCN1CCN(c2ccccc2)CC1)C1(c2ccc([N+](=O)[O-])cc2)CCCC1` here?
A: 1000 nM

Q: What about the Ki [2] of the same molecule?
A: 500 nM

Q: And the inhibition [5]?
A: 19%

Q: What about the inhibition [10] of the same molecule?
A: 25%

Q: What about the inhibition [11] of the same molecule?
A: 10%

Q: What about the Ki [3] of the same molecule?
A: 30.3 nM

Q: For `O=C(OCCN1CCN(c2ccccc2)CC1)C1(c2ccc(I)cc2)CCCC1`, which Ki [1] is on record?
A: 650 nM

Q: And the Ki [2]?
A: 215 nM

Q: What about the inhibition [10] of the same molecule?
A: 25%

Q: And the inhibition [11]?
A: 7%

Q: What about the Ki [3] of the same molecule?
A: 293 nM

Q: For `O=C(CCCN1CCC(O)(c2ccc(Cl)cc2)CC1)c1ccc(F)cc1`, which inhibition [18] is on record?
A: 25%

Q: With `CCN(CC)CCOC(=O)C1(c2ccccc2)CCCC1` as the molecule, how does the Ki [20] read?
A: > 1000 nM

Q: What about the Ki [21] of the same molecule?
A: > 500 nM

Q: What about the inhibition [18] of the same molecule?
A: 19%

Q: And the inhibition [22]?
A: 11%

Q: And the Ki [23]?
A: 658 nM

Q: With `O=C(OCCCN1CCC(c2ccccc2)CC1)C1(c2ccc([N+](=O)[O-])cc2)CCCC1` as the molecule, how does the Ki [3] read?
A: 0.88 nM

Q: With `O=C(OCCN1CCC(c2ccccc2)CC1)C1(c2ccccc2)CCCC1` as the molecule, how does the Ki [1] read?
A: 4900 nM

Q: And the Ki [2]?
A: 1100 nM

Q: What about the inhibition [5] of the same molecule?
A: 15%

Q: What about the inhibition [13] of the same molecule?
A: 20%

Q: What about the Ki [6] of the same molecule?
A: 170 nM

Q: And the inhibition [10]?
A: 63%

Q: And the inhibition [11]?
A: 8%

Q: What about the Ki [3] of the same molecule?
A: 52.3 nM

Q: Which Ki [3] does the source give for `COc1ccc(C2(C(=O)OCCN3CCC(c4ccccc4)CC3)CCCC2)cc1` here?
A: 31.8 nM

Q: With `O=C(OCCCCCCN1CCC(c2ccccc2)CC1)C1(c2ccccc2)CCCC1` as the molecule, how does the Ki [3] read?
A: 1.88 nM

Q: Which results are given for `CC(C)=CCN1CC[C@]2(C)c3cc(O)ccc3C[C@H]1[C@H]2C` (single isomer, unassigned) [(+)-PENTAZOCINE]?
A: Ki [20]: > 5000 nM; Ki [21]: > 5000 nM; Ki [24]: 225 nM; Ki [19]: 525 nM; Ki [25]: 651 nM; Ki [26]: 4190 nM

Q: For `O=C(OCCN1CCN(c2ccccc2)CC1)C1(c2ccc(Cl)cc2)CCCC1`, which Ki [3] is on record?
A: 763 nM

Q: With `O=C(OCCN1CCC(c2ccccc2)CC1)C1(c2ccc(Cl)cc2)CCCC1` as the molecule, how does the Ki [3] read?
A: 23.9 nM

Q: Which Ki [3] does the source give for `O=C(OCCCN1CCC(c2ccccc2)CC1)C1(c2ccc(I)cc2)CCCC1` here?
A: 6.49 nM
